Experimental data: ChEMBL document CHEMBL1141110, “Structure-activity relationships of new A,D-ring modified steroids as aromatase inhibitors: design, synthesis, and biological activity evaluation” (J Med Chem, 2005)

Assays:
Aromatase [1] = molecular target: T1, Aromatase (Homo sapiens, UniProt P11511); assay: Percent inhibition at 2 uM against aromatase protein from human placental microsomes using [1-beta-3H]-androstenedione
T1 sequence (P11511 whole entry): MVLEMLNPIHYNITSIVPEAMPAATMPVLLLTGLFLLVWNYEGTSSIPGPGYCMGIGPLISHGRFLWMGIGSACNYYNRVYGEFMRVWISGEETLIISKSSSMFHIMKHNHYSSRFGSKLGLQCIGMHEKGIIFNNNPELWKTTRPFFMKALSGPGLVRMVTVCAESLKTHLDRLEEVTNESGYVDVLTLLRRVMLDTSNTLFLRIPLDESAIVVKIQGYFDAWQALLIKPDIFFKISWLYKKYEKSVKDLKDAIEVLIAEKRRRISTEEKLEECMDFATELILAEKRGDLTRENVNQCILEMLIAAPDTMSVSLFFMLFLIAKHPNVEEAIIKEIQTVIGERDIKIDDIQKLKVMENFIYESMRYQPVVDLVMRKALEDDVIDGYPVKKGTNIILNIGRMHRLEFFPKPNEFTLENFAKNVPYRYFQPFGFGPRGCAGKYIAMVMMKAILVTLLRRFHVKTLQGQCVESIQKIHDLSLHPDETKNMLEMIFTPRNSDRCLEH
How it was run: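 Screening used 20 µg microsomal protein from human placenta, 40 nM [1β-3H]androstenedione (1 µCi) and inhibitor at 2 µM in 67 mM K phosphate pH 7.4. Reaction was started with 150 µM NADPH and run 15 min at 37 °C. 3H2O release was measured by scintillation counting after chloroform and charcoal-dextran cleanup. Inhibition is given relative to the no-inhibitor control. Triplicates.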

Aromatase [2] = molecular target: T1, Aromatase; assay: Ratio of Michaelis-Menten constant and inhibition constant for aromatase enzyme; Competitive inhibition
How it was run: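 Ratio of substrate Km to Ki. Km for androstenedione and Ki come from the same placental-microsome kinetic runs: 10-30 nM [1β-3H]androstenedione, 150 µM NADPH, 5 min at 37 °C, with 3H2O release as the read-out. Ki was taken from Dixon plots.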

Aromatase [3] = molecular target: T1, Aromatase; assay: Inhibition constant against aromatase protein from human placental microsomes using [1-beta-3H]-androstenedione; Competitive inhibition
How it was run: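 Microsomes from human placenta. Kinetic runs used 10-30 nM [1β-3H]androstenedione with 150 µM NADPH, a range of inhibitor and substrate concentrations, and 5 min at 37 °C in 67 mM K phosphate pH 7.4. Released 3H2O was separated with chloroform and dextran-coated charcoal, then scintillation counted. Inhibition type was taken from Lineweaver-Burk plots and Ki from Dixon plots. Triplicates.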

Aromatase [4] = molecular target: T1, Aromatase; assay: Inhibitory concentration against aromatase protein from human placental microsomes using [1-beta-3H]-androstenedione; Competitive inhibition
How it was run: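 Human placental microsomes in 67 mM K phosphate pH 7.4 with 200 nM [1β-3H]androstenedione (1 µCi) and graded inhibitor concentrations; inhibitors were dissolved in ethanol. Reaction was started with 150 µM NADPH and run 15 min at 37 °C. 3H2O was extracted with chloroform and dextran-coated charcoal, then scintillation counted. Triplicates.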

[5] = substrate: C[C@]12CCC(=O)C=C1CC[C@@H]1[C@@H]2CC[C@]2(C)C(=O)CC[C@@H]12; assay: Michaelis-Menten constant against Aromatase; parameters: species or system Homo sapiens
How it was run: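 Human placental microsomes (cotyledon homogenate, differential centrifugation, stored -80 °C), 67 mM potassium phosphate pH 7.4. Kinetic runs used 10-30 nM [1β-3H]androstenedione, NADPH 150 µM to start, 5 min at 37 °C. Aromatization read as released 3H2O after chloroform and dextran-charcoal extraction, by scintillation counting. Lineweaver-Burk analysis; points are means of three determinations.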

C[C@]12CC[C@@H](O)C(=O)[C@@H]1CC[C@@H]1[C@@H]2CC[C@]2(C)C(=O)CC[C@@H]12
inhibition at 2 µM (Aromatase [1]): 83.3%
Km/Ki (Aromatase [2]): 0.39
Ki (Aromatase [3]): 147 nM
IC50 (Aromatase [4]): 670 nM

C[C@]12CC[C@@H](O)[C@H](O)[C@@H]1CC[C@@H]1[C@@H]2CC[C@]2(C)C(=O)CC[C@@H]12
inhibition at 2 µM (Aromatase [1]): 34.6%

C[C@]12CCC3C(CC[C@@H]4[C@H]5O[C@H]5CC[C@]34C)C1CCC2=O (stereo partly specified)
inhibition at 2 µM (Aromatase [1]): 14.6%

C[C@]12CCC3C(CC[C@H]4C(O)(C#N)[C@H](O)CC[C@]34C)C1CCC(=O)O2 (stereo partly specified)
inhibition at 2 µM (Aromatase [1]): 17.6%

C[C@]12CCC3C(CC[C@H]4C(=O)[C@H](O)CC[C@]34C)C1CCC(=O)O2 (stereo partly specified)
inhibition at 2 µM (Aromatase [1]): 16.6%

C[C@]12CC[C@H]3O[C@H]3[C@@H]1CC[C@@H]1[C@@H]2CC[C@]2(C)C(=O)CC[C@@H]12
inhibition at 2 µM (Aromatase [1]): 96.4%
Km/Ki (Aromatase [2]): 1.51
Ki (Aromatase [3]): 38 nM
IC50 (Aromatase [4]): 145 nM

C[C@]12CCC(=O)C(O)=C1CCC1C2CC[C@]2(C)OC(=O)CCC12 (stereo partly specified)
inhibition at 2 µM (Aromatase [1]): 72.5%
Km/Ki (Aromatase [2]): 0.087
Ki (Aromatase [3]): 660 nM
IC50 (Aromatase [4]): 1850 nM

C[C@]12CCC3C(CC[C@H]4[C@@H](O)[C@H](O)CC[C@]34C)C1CCC(=O)O2 (stereo partly specified)
inhibition at 2 µM (Aromatase [1]): 8.1%

C[C@]12CCC3C(CC[C@H]4C=CCC[C@]34C)C1CCC2=O (stereo partly specified)
inhibition at 2 µM (Aromatase [1]): 95.9%
Km/Ki (Aromatase [2]): 1.15
Ki (Aromatase [3]): 50 nM
IC50 (Aromatase [4]): 225 nM

C[C@]12CCC(=O)C(O)=C1CC[C@@H]1[C@@H]2CC[C@]2(C)C(=O)CC[C@@H]12 [FORMESTANE]
inhibition at 2 µM (Aromatase [1]): 99.1%
IC50 (Aromatase [4]): 42 nM

C[C@]12CC[C@H](O)[C@@H](O)[C@H]1CC[C@@H]1[C@@H]2CC[C@]2(C)C(=O)CC[C@@H]12
inhibition at 2 µM (Aromatase [1]): 10.1%

C[C@]12CCC3C(CC[C@@]4(C=O)OC(=O)CC[C@]34C)C1CCC2=O (stereo partly specified)
inhibition at 2 µM (Aromatase [1]): 11%

B1: Aromatase (Homo sapiens) (protein)
chain: T1 sequence (P11511 whole entry)
Km [5]: 0.0575 µM
